Data on 9 molecules can be found in ChEMBL document CHEMBL1144306, “1-Hydroxyalkyl-3-phenylthioureas as novel HDL-elevating agents” (2005).

What all share (format): functional
Test [1] concerns Rattus norvegicus. As to the kind of experiment: Effect on change in body weight gain (relative to untreated control) in cholesterol fed-male rats at 75 mg/kg/day. A digest of the protocol: (§1)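 Male Sprague–Dawley rats, six per group, on a cholic acid- and cholesterol-supplemented diet. Compounds were mixed into the diet and given ad libitum for eight days. Change in body weight gain is expressed as a percentage of untreated controls. Significance was set at p < 0.05 versus untreated controls.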

For test [2], the system named is Rattus norvegicus. Description: Effect on level of total cholesterol (relative to untreated control) in cholesterol fed-male rats at 75 mg/kg/day. A digest of the protocol:
(§2)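 Male Sprague–Dawley rats (groups of six) fed a cholic acid- and cholesterol-supplemented diet; compound mixed into the diet, given ad libitum for eight days. Lipoproteins were separated by ultracentrifugation, and cholesterol was measured by an enzymatic colorimetric method. Results are % change versus untreated controls, with significance at p < 0.05.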

Test [3] has as its system Rattus norvegicus. As to the kind of experiment: Effect on level of apolipoprotein (Apo) AI (relative to untreated control) in cholesterol fed-male rats at 75 mg/kg/day. Summed up:
(§3)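 Six male Sprague–Dawley rats per group, fed a cholic acid/cholesterol-supplemented diet, received compound in the diet ad libitum for eight days. Serum Apo A–I was measured by SDS-PAGE or by rat competition ELISA and reported as % change versus untreated controls (p < 0.05). Gemfibrozil was the internal positive control in each study.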

Test [4] relates to Rattus norvegicus. Description: Effect on level of high density lipoprotein cholesterol (relative to untreated control) in cholesterol fed-male rats at 75 mg/kg/day. A digest of the protocol: as §2
The subject of test [5] is Rattus norvegicus. Description: Effect on level of triglyceride in (relative to untreated control) in cholesterol fed-male rats at 75 mg/kg/day. A digest of the protocol:
(§4)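 Serum triglycerides were measured in groups of six male Sprague–Dawley rats on a cholic acid/cholesterol-supplemented diet. Compound was dosed in the diet, ad libitum, for eight days. Results are % change relative to untreated controls, with significance at p < 0.05.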

In test [6] the test system is Rattus norvegicus. As to the kind of experiment: Effect on level of apolipoprotein (Apo) AI (relative to untreated control) in cholesterol fed-male rats at 55 mg/kg/day. Summed up:
as §3

Test [7] has as its system Rattus norvegicus. Description: Effect on level of total cholesterol (relative to untreated control) in cholesterol fed-male rats at 55 mg/kg/day. A digest of the protocol: as §2
The test system of test [8] is Rattus norvegicus. Description: Effect on level of high density lipoprotein cholesterol (relative to untreated control) in cholesterol fed-male rats at 55 mg/kg/day. Summed up:
(§5)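 Cholic acid/cholesterol-fed male Sprague–Dawley rats (n = 6 per group) were dosed via diet ad libitum for eight days. Lipoproteins were separated by ultracentrifugation and HDL cholesterol was quantified by an enzymatic colorimetric method. Values are % change relative to untreated controls, with significance at p < 0.05. Gemfibrozil was the internal positive control.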

In test [9] the test system is Rattus norvegicus. As to the kind of experiment: Effect on level of triglyceride in (relative to untreated control) in cholesterol fed-male rats at 55 mg/kg/day. Summed up:
as §4

The test system of test [10] is Rattus norvegicus. Description: Effect on change in body weight gain (relative to untreated control) in cholesterol fed-male rats at 55 mg/kg/day. Summed up:
as §1

Test [11] deals with Rattus norvegicus. Description: Effect on level of triglyceride in (relative to untreated control) in cholesterol fed-male rats at 74 mg/kg/day. A digest of the protocol: as §4
The subject of test [12] is Rattus norvegicus. As to the kind of experiment: Effect on change in body weight gain (relative to untreated control) in cholesterol fed-male rats at 74 mg/kg/day. Summed up:
as §1

Test [13] deals with Rattus norvegicus. Description: Effect on level of apolipoprotein (Apo) AI (relative to untreated control) in cholesterol fed-male rats at 74 mg/kg/day. Summed up: as §3
The test system of test [14] is Rattus norvegicus. Description: Effect on level of high density lipoprotein cholesterol (relative to untreated control) in cholesterol fed-male rats at 74 mg/kg/day. Summed up: as §2
The test system of test [15] is Rattus norvegicus. As to the kind of experiment: Effect on level of total cholesterol (relative to untreated control) in cholesterol fed-male rats at 74 mg/kg/day. Summed up: as §2
Test [16] concerns Rattus norvegicus. As to the kind of experiment: Effect on level of triglyceride in (relative to untreated control) in cholesterol fed-male rats at 68 mg/kg/day. A digest of the protocol:
as §4

Test [17] concerns Rattus norvegicus. Description: Effect on change in body weight gain (relative to untreated control) in cholesterol fed-male rats at 68 mg/kg/day. A digest of the protocol: as §1
Test [18] has as its system Rattus norvegicus. Description: Effect on level of apolipoprotein (Apo) AI (relative to untreated control) in cholesterol fed-male rats at 68 mg/kg/day. Summed up: as §3
The subject of test [19] is Rattus norvegicus. Description: Effect on level of high density lipoprotein cholesterol (relative to untreated control) in cholesterol fed-male rats at 68 mg/kg/day. Summed up: as §2
Test [20] concerns Rattus norvegicus. Description: Effect on level of total cholesterol (relative to untreated control) in cholesterol fed-male rats at 68 mg/kg/day. A digest of the protocol:
as §2

Test [21] has as its system Rattus norvegicus. Description: Effect on level of total cholesterol (relative to untreated control) in cholesterol fed-male rats at 42 mg/kg/day. Summed up:
as §2

Test [22] relates to Rattus norvegicus. As to the kind of experiment: Effect on level of triglyceride in (relative to untreated control) in cholesterol fed-male rats at 42 mg/kg/day. Summed up: as §4
The subject of test [23] is Rattus norvegicus. Description: Effect on change in body weight gain (relative to untreated control) in cholesterol fed-male rats at 42 mg/kg/day. Summed up:
as §1

The subject of test [24] is Rattus norvegicus. Description: Effect on level of high density lipoprotein cholesterol (relative to untreated control) in cholesterol fed-male rats at 42 mg/kg/day. Summed up: as §5
Test [25] concerns Rattus norvegicus. Description: Effect on level of apolipoprotein (Apo) AI (relative to untreated control) in cholesterol fed-male rats at 42 mg/kg/day. Summed up:
as §3

For test [26], the system named is Rattus norvegicus. Description: Effect on level of apolipoprotein (Apo) AI (relative to untreated control) in cholesterol fed-male rats at 66 mg/kg/day. A digest of the protocol: as §3
Test [27] concerns Rattus norvegicus. Description: Effect on level of total cholesterol (relative to untreated control) in cholesterol fed-male rats at 66 mg/kg/day. Summed up:
as §2

Test [28] has as its system Rattus norvegicus. Description: Effect on change in body weight gain (relative to untreated control) in cholesterol fed-male rats at 66 mg/kg/day. Summed up: as §1
The test system of test [29] is Rattus norvegicus. As to the kind of experiment: Effect on level of triglyceride in (relative to untreated control) in cholesterol fed-male rats at 66 mg/kg/day. Summed up: as §4
Test [30] concerns Rattus norvegicus. As to the kind of experiment: Effect on level of high density lipoprotein cholesterol (relative to untreated control) in cholesterol fed-male rats at 66 mg/kg/day. A digest of the protocol:
as §2

The test system of test [31] is Rattus norvegicus. As to the kind of experiment: Effect on level of total cholesterol (relative to untreated control) in cholesterol fed-male rats at 36 mg/kg/day. A digest of the protocol:
as §2

The test system of test [32] is Rattus norvegicus. Description: Effect on level of apolipoprotein (Apo) AI (relative to untreated control) in cholesterol fed-male rats at 36 mg/kg/day. A digest of the protocol:
as §3

Test [33] deals with Rattus norvegicus. As to the kind of experiment: Effect on level of triglyceride in (relative to untreated control) in cholesterol fed-male rats at 36 mg/kg/day. A digest of the protocol: as §4
Test [34] concerns Rattus norvegicus. Description: Effect on change in body weight gain (relative to untreated control) in cholesterol fed-male rats at 36 mg/kg/day. A digest of the protocol:
as §1

The subject of test [35] is Rattus norvegicus. As to the kind of experiment: Effect on level of high density lipoprotein cholesterol (relative to untreated control) in cholesterol fed-male rats at 36 mg/kg/day. Summed up:
as §5

Test [36] relates to Rattus norvegicus. As to the kind of experiment: Effect on change in body weight gain (relative to untreated control) in cholesterol fed-male rats at 50 mg/kg/day. A digest of the protocol:
as §1

In test [37] the test system is Rattus norvegicus. As to the kind of experiment: Effect on level of high density lipoprotein cholesterol (relative to untreated control) in cholesterol fed-male rats at 50 mg/kg/day. A digest of the protocol: as §5
In test [38] the test system is Rattus norvegicus. As to the kind of experiment: Effect on level of total cholesterol (relative to untreated control) in cholesterol fed-male rats at 50 mg/kg/day. Summed up: as §2
Test [39] concerns Rattus norvegicus. Description: Effect on level of triglyceride in (relative to untreated control) in cholesterol fed-male rats at 50 mg/kg/day. A digest of the protocol: as §4
In test [40] the test system is Rattus norvegicus. Description: Effect on level of apolipoprotein (Apo) AI (relative to untreated control) in cholesterol fed-male rats at 50 mg/kg/day. Summed up: as §3

With `Cc1ccc(Cl)cc1N/C(S)=N/[C@H](C)CO`, the Activity is reported as -4% in the test with Rattus norvegicus [1]; 85% in the test on Rattus norvegicus [2]; 6% in the test on Rattus norvegicus [3]; 13% in the test with Rattus norvegicus [4]; -23% with Rattus norvegicus [5].

As to `Cc1ccc(Cl)cc1/N=C(\S)NCCO`, the Activity in the test on Rattus norvegicus [6] is recorded as 48%; with Rattus norvegicus [7], 39%; with Rattus norvegicus [8], 75%; in the test on Rattus norvegicus [9], -53%; with Rattus norvegicus [10], -104%.

On to `Cc1ccc(N/C(S)=N/CCO)cc1Cl`, for which the Activity in the test with Rattus norvegicus [11] is given as -15%; with Rattus norvegicus [12], -77%; with Rattus norvegicus [13], -5%; with Rattus norvegicus [14], 72%; with Rattus norvegicus [15] it was 15%.

Consider `OCC/N=C(\S)Nc1cc(Cl)ccc1Cl`, for which the Activity with Rattus norvegicus [16] is recorded as -13%; with Rattus norvegicus [17] it was -66%; with Rattus norvegicus [18], 36%; in the test on Rattus norvegicus [19], 71%; in the test on Rattus norvegicus [20], 21%.

On to `OCC/N=C(\S)Nc1cccc(C(F)(F)F)c1`, for which the Activity with Rattus norvegicus [16] was -15%; in the test on Rattus norvegicus [17], -76%; with Rattus norvegicus [18], 36%; in the test with Rattus norvegicus [19], 66%; with Rattus norvegicus [20] it was 44%.

As for `Cc1cc(Cl)ccc1/N=C(\S)NCCO`, the Activity is recorded as 17% in the test with Rattus norvegicus [21]; -8% in the test on Rattus norvegicus [22]; -229% in the test with Rattus norvegicus [23]; 53% with Rattus norvegicus [24]; 18% in the test with Rattus norvegicus [25].

Take `OCC/N=C(\S)Nc1cccc(Cl)c1`: the Activity in the test with Rattus norvegicus [26] was 43%; in the test on Rattus norvegicus [27], 30%; with Rattus norvegicus [28], -70%; with Rattus norvegicus [29], -31%; in the test with Rattus norvegicus [30], 79%.

Regarding `Cc1ccc(Cl)cc1/N=C(\S)NCCS`, the Activity is on record as 8% in the test on Rattus norvegicus [31]; 10% with Rattus norvegicus [32]; -3% with Rattus norvegicus [33]; -20% with Rattus norvegicus [34]; 25% in the test with Rattus norvegicus [35].

Turning to `Cc1ccc(C)c(OCCCC(C)(C)C(=O)O)c1` [GEMFIBROZIL], the Activity with Rattus norvegicus [36] was 2%; in the test on Rattus norvegicus [37] it was 104%; in the test on Rattus norvegicus [38], -23%; in the test on Rattus norvegicus [39], -29%; in the test with Rattus norvegicus [40], 54%.
